# Measured values from different studies.
# Compare with care: the assays were run in different laboratories.
# Target: Serine/threonine-protein kinase STK11 (STK11, Homo sapiens, UniProt Q15831)
# Residues used in one study (Q15831 1-433): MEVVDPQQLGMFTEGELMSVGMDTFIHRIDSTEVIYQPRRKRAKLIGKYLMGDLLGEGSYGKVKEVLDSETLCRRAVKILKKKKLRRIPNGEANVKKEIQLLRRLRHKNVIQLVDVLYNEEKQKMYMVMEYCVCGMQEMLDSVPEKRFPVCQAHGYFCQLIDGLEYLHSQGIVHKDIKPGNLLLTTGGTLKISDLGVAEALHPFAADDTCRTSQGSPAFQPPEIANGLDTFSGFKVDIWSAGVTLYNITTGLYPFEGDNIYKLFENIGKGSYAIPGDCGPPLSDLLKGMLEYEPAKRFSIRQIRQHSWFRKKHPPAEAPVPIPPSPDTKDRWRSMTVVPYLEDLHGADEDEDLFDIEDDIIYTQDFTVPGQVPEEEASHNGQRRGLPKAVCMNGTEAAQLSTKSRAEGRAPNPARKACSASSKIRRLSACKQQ
SMILES,observed,method,concentration,remaining binding
N[C@H]1CCN(c2nccc(-c3cnn4ncccc34)n2)C1,binding,,1 µM,65%
O=C(O)[C@@H]1[C@@H](Cn2nnc3ccccc3c2=O)CC[C@H]1C(=O)c1ccc(OCCC2CCOCC2)cc1,cell-free assay,competition with immobilised ligand,1 µM,94%
COc1cnc(Nc2cccc(S(N)(=O)=O)c2)nc1N1CCN(c2ccccc2)C(=O)C1,binding,competition with immobilised ligand,1 µM,100%
C[C@H](c1ccc(F)cc1)N(Cc1cccc(C(=O)O)c1)C(=O)c1cnc2ccccc2c1,cell-free assay,competition with immobilised ligand,1 µM,100%
Cc1cnn2ncc(-c3ccnc(N(C)C)n3)c2c1,binding,,1 µM,99%
C[C@@H]1CN(c2ccc3ncc(-c4ccc5[nH]nc(C6CC6)c5c4)n3n2)C[C@H](C)O1,binding,competition with immobilised ligand,50 nM,72%
CN(C)c1nccc(-c2cnc3ncccn23)n1,binding,,1 µM,100%
O=C(NC[C@@H]1[C@H]2CN(C(=O)OCc3cc(C(F)(F)F)cc(C(F)(F)F)c3)C[C@@H]12)c1ccc2[nH]nnc2c1,cell-free assay,competition with immobilised ligand,1 µM,100%
Cc1cnc(Nc2ccc(C(=O)N3CCC(N4CCCC4)CC3)cc2)nc1-c1cc2ccccc2s1,binding,competition with immobilised ligand,1 µM,2.5%
FC(F)(F)Oc1cccc(-c2cnc3ccc(-c4ccncc4)nn23)c1,cell-free assay,competition with immobilised ligand,5 µM,72%
CC(C)(C)c1ccc(-c2nc(CBr)nn2-c2cccc(O)c2)cc1,cell-free assay,competition with immobilised ligand,10 µM,100%
C[C@@H]1CCN(c2nccc(-c3cnn4ncccc34)n2)C1,binding,,1 µM,100%
c1cncc(-c2cccc(Nc3nccc(NC4CCCCC4)n3)c2)c1,binding,competition with immobilised ligand,10 µM,100%
O=C(NCC1CCOCC1)c1n[nH]cc1NC(=O)c1c(F)cccc1F,binding,competition with immobilised ligand,1 µM,100%
COc1ncc2cc3ccccc3nc2c1C#N,cell-free assay,competition with immobilised ligand,5 µM,99%
O=C(Nc1cccnn1)N1CCC(=Cc2cccc(Oc3ccc(C(F)(F)F)cn3)c2)CC1,cell-free assay,competition with immobilised ligand,1 µM,100%
CC1CCCN1c1nccc(-c2cnn3ncccc23)n1 (stereo not drawn),binding,,1 µM,100%
O=C(c1ccc(Nc2ncc(Cl)c(-c3cc4ccccc4s3)n2)cc1)N1CCC(N2CCCC2)CC1,binding,competition with immobilised ligand,1 µM,1.6%
CC(=O)C1=C(C)N(c2cccc(C(F)(F)F)c2)C(=O)N[C@@H]1c1ccc(C#N)nc1,cell-free assay,competition with immobilised ligand,1 µM,72.8%
COc1cnc(Nc2cccc(S(N)(=O)=O)c2)nc1N1CCN(c2ccccc2)CC1,binding,competition with immobilised ligand,1 µM,82%
Nc1c(C(=O)NCc2ccc(C(=O)NCCCC3CCCCC3)cc2)cnn1-c1ccccc1,cell-free assay,competition with immobilised ligand,0.1 µM,100%
O=C(c1ccc(Nc2nccc(-c3cc4ccccc4s3)n2)cc1)N1CCC(N2CCCC2)CC1,binding,competition with immobilised ligand,1 µM,4.3%
c1cnn2ncc(-c3ccnc(N4CCC45COC5)n3)c2c1,binding,,1 µM,84%
CN(C)C(=O)Cn1cc(-c2nc([C@@](C)(c3ccc(-c4cnc(N)nc4)cc3)C3CC3)no2)cn1,cell-free assay,competition with immobilised ligand,1 µM,77%
